Results reported in ChEMBL document CHEMBL4270612, “Discovery of dual GyrB/ParE inhibitors active against Gram-negative bacteria” (Eur J Med Chem, 2018).
Values after ≈ are worked out from the molar mass of the structure shown.

Tests used:
[1] = Dissociation constant, acidic pKa of compound by pH metric method; type: physicochemical
How it was run: (§1)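 Potentiometric (pH-metric) titration on an automated titrator, Gold Standard pH metric assay, run in triplicate.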

[2] = system: Acinetobacter baumannii; experiment: Antibacterial activity against Acinetobacter baumannii ARC3513 after 24 hrs by broth microdilution method; type: functional; conditions: ARC3513, 24 h
How it was run: (§2)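 Broth microdilution per CLSI. Bacterial suspension adjusted to 1×10^6 CFU/mL in cation-adjusted Mueller–Hinton broth and mixed 1:1 with 2-fold serial compound dilutions. Final DMSO 2.5% v/v. Plates incubated at 35 °C with shaking at 140 rpm for 24 h.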

[3] = system: Acinetobacter baumannii; experiment: Antibacterial activity against Acinetobacter baumannii ARC2780 after 24 hrs by broth microdilution method; type: functional; conditions: ARC2780, 24 h
How it was run: (§3)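 Broth microdilution per CLSI. Bacterial suspension adjusted to 1×10^6 CFU/mL in cation-adjusted Mueller–Hinton broth and mixed 1:1 with 2-fold serial compound dilutions. Plates incubated at 35 °C with shaking at 140 rpm for 24 h.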

[4] = system: Acinetobacter baumannii; experiment: Antibacterial activity against Acinetobacter baumannii ARC3493 after 24 hrs by broth microdilution method; type: functional; conditions: ARC3493, 24 h; how it was run: as §2
[5] = Dissociation constant, basic pKa of compound by pH metric method; type: physicochemical; how it was run: as §1
[6] = system: Acinetobacter baumannii; experiment: Antibacterial activity against Acinetobacter baumannii ARC2779 after 24 hrs by broth microdilution method; type: functional; conditions: ARC2779, 24 h; how it was run: as §2
[7] = system: Pseudomonas aeruginosa; experiment: Antibacterial activity against Pseudomonas aeruginosa ARC3514 after 24 hrs by broth microdilution method; type: functional; conditions: ARC3514, 24 h; how it was run: as §3
[8] = system: Pseudomonas aeruginosa; experiment: Antibacterial activity against Pseudomonas aeruginosa ARC3727 after 24 hrs by broth microdilution method; type: functional; conditions: ARC3727, 24 h; how it was run: as §3
[9] = system: Acinetobacter baumannii; experiment: Antibacterial activity against Acinetobacter baumannii ARC2781 after 24 hrs by broth microdilution method; type: functional; conditions: ARC2781, 24 h; how it was run: as §3
[10] = system: Pseudomonas aeruginosa; experiment: Antibacterial activity against Pseudomonas aeruginosa ARC3925 after 24 hrs by broth microdilution method; type: functional; conditions: ARC3925, 24 h; how it was run: as §3
[11] = system: Acinetobacter baumannii; experiment: (§4) Antibacterial activity against Acinetobacter baumannii ARC3495 after 24 hrs by broth microdilution method; type: functional; conditions: ARC3495, 24 h; how it was run: as §2
[12] = system: Pseudomonas aeruginosa; experiment: Antibacterial activity against Pseudomonas aeruginosa ARC4063 after 24 hrs by broth microdilution method; type: functional; conditions: ARC4063, 24 h; how it was run: as §3
[13] = Thermodynamic solubility of the compound at pH 7.4; type: physicochemical; conditions: buffer; for solubility thermodynamic: read-out: Therm_solubility
[14] = system: Pseudomonas aeruginosa; experiment: Antibacterial activity against Pseudomonas aeruginosa ARC3502 after 24 hrs by broth microdilution method; type: functional; conditions: ARC3502, 24 h; how it was run: as §3
[15] = system: Pseudomonas aeruginosa; experiment: Antibacterial activity against Pseudomonas aeruginosa ARC3916 after 24 hrs by broth microdilution method; type: functional; conditions: ARC3916, 24 h; how it was run: as §2
[16] = system: Acinetobacter baumannii; experiment: Antibacterial activity against Acinetobacter baumannii ARC3658 after 24 hrs by broth microdilution method; type: functional; conditions: ARC3658, 24 h; how it was run: as §2
[17] = Growth inhibition of human A549 cells; type: cell-based
[18] = Protein binding in human plasma; type: ADME, cell-free; conditions: read-out: PPB (converted)
[19] = system: Acinetobacter baumannii; experiment: Antibacterial activity against Acinetobacter baumannii ARC3489 after 24 hrs by broth microdilution method; type: functional; conditions: ARC3489, 24 h; how it was run: as §2
[20] = system: Acinetobacter baumannii; experiment: as §4; type: functional; conditions: ARC3495, 24 h; how it was run: as §2; remark: listed apart in the source
[21] = target: DNA topoisomerase 4 subunit B (Escherichia coli K-12, UniProt P20083); experiment: Inhibition of Escherichia coli ParE
[22] = Dissociation constant, pKa of compound by pH metric method; type: physicochemical; how it was run: as §1

DNA topoisomerase 4 subunit B, sequence (P20083 whole entry): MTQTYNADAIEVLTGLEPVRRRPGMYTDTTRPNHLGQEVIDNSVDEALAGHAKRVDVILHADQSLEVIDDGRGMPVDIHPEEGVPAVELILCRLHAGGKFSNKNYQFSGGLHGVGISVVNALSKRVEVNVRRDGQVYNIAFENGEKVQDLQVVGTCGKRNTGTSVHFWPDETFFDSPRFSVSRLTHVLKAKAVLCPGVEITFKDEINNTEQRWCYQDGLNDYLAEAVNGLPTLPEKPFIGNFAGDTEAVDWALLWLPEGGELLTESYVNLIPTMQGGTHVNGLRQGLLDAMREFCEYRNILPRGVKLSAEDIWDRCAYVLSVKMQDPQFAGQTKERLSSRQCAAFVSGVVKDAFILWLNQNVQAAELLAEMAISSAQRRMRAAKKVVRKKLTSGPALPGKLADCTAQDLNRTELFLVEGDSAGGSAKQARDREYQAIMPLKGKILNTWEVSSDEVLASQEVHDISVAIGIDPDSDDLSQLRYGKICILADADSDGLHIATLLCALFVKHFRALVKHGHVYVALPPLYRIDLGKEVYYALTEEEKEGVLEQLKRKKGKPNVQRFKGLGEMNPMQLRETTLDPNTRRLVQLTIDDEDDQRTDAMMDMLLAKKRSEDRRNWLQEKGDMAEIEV

SMILES | pKa [1] | MIC [2] [µg/mL] | MIC [3] [µg/mL] | MIC [4] [µg/mL] | pKa [5] | MIC [6] [µg/mL] | MIC [7] [µg/mL] | MIC [8] [µg/mL] | MIC [9] [µg/mL] | MIC [10] [µg/mL] | MIC [11] [µg/mL] | MIC [12] [µg/mL] | MIC [14] [µg/mL] | MIC [15] [µg/mL] | MIC [16] [µg/mL] | GI50 [17] [nM] | fraction unbound [18] | MIC [19] [µg/mL] | MIC [20] [µg/mL] | IC50 [21] [nM] | other results
CCNC(=O)Nc1cc(-c2nc(C3CC3)cs2)c(-c2cc(-c3n[nH]c(=O)o3)cnc2N2C3CCC2CN(C)C3)cn1 | 6.7 | 4 (≈ 6.97 µM) | 0.5 (≈ 0.872 µM) | 1 (≈ 1.74 µM) | 7.9 | 1 (≈ 1.74 µM) | 2 (≈ 3.49 µM) | 4 (≈ 6.97 µM) | 0.25 (≈ 0.436 µM) | 4 (≈ 6.97 µM) | 0.5 (≈ 0.872 µM) | 4 (≈ 6.97 µM) | 4 (≈ 6.97 µM) | 2 (≈ 3.49 µM) | 1 (≈ 1.74 µM) | > 25000 | 0.149 | 1 (≈ 1.74 µM) | 0.5 (≈ 0.872 µM) | 3 | solubility thermodynamic [13]: 65.8 µM (≈ 37.7 µg/mL)
CCNC(=O)Nc1cc(-c2nc(C(F)(F)F)cs2)c(-c2cc3ncccc3nc2N2C3CCC2CN(C)C3)cn1 | – | 8 (≈ 14.1 µM) | 0.5 (≈ 0.879 µM) | 2 (≈ 3.52 µM) | – | 2 (≈ 3.52 µM) | 8 (≈ 14.1 µM) | 32 (≈ 56.3 µM) | 0.5 (≈ 0.879 µM) | 16 (≈ 28.1 µM) | 2 (≈ 3.52 µM) | 16 (≈ 28.1 µM) | 16 (≈ 28.1 µM) | 16 (≈ 28.1 µM) | 2 (≈ 3.52 µM) | > 25000 | 0.03 | 2 (≈ 3.52 µM) | 2 (≈ 3.52 µM) | 14 | pKa [22]: 7.8; Therm_solubility ([13]; BLD = below limit of detection): Bld
CCNC(=O)Nc1cc(-c2nc(C(F)(F)F)cs2)c(-c2cc(-c3n[nH]c(=O)o3)cnc2N2C3CCC2CN(C)C3)cn1 | 6.7 | 4 (≈ 6.65 µM) | 0.5 (≈ 0.831 µM) | 1 (≈ 1.66 µM) | 7.8 | 1 (≈ 1.66 µM) | 4 (≈ 6.65 µM) | 4 (≈ 6.65 µM) | 0.25 (≈ 0.416 µM) | 8 (≈ 13.3 µM) | 0.5 (≈ 0.831 µM) | 8 (≈ 13.3 µM) | 8 (≈ 13.3 µM) | 4 (≈ 6.65 µM) | 1 (≈ 1.66 µM) | > 40000 | 0.211 | 1 (≈ 1.66 µM) | 0.5 (≈ 0.831 µM) | 4 | solubility thermodynamic [13]: 1490 µM (≈ 896 µg/mL)
